Eleven compounds from ChEMBL document CHEMBL4138046, “Multivalent ligands for the serotonin 5-HT4 receptor” (Medchemcomm, 2017) can be followed below.

Assay [1] addresses 5-hydroxytryptamine receptor 4 (Homo sapiens) (UniProt Q13639). In words: Agonist activity at human 5-HT4R expressed in GloSensor-22F6 expressing 2B2 cells co-expressing Galpha-s assessed as increase in cAMP accumulation up to 60 mins by luminometry relative to control 5-HT. Format: functional, cell-based. The method, boiled down: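 Cells carrying a cAMP luminescence biosensor were additionally transduced with Gαs and human 5-HT4R, then seeded at 25 x 10³ cells/well 24 h ahead. Ligands (up to 10 µM) were added with 1 mM final IBMX.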
Background: cAMP levels reflect the balance of adenylyl cyclase and phosphodiesterase activity.

For assay [2] the target is unchanged. In words: Partial agonist activity at Rluc-tagged human 5-HT4 receptor expressed in human SH-5YSY cells co-expressing RGFP-fused to Gbeta1 assessed as inhibition of serotonin-induced coupling by BRET assay. The assay is classed as functional, cell-based. (In general: Bioluminescence resonance energy transfer reports proximity on the nanometre scale.)
Assay [3] concerns the target 5-hydroxytryptamine receptor 4 (Cavia porcellus, UniProt O70528). In words: Displacement of [3H]GR113808 from serotonin 5-HT4 receptor in Dunkin-Hartley guinea pigs striatal nuclei membranes incubated for 30 mins by liquid scintillation counting. For orientation: In a radioligand displacement assay an active substance lowers the binding of a labelled ligand.

SMILES strings stand for the structures. Calls of active or inactive are those of the source. The rule behind the calls is not given here.

5-hydroxytryptamine receptor 4 (Homo sapiens), sequence (Q13639 whole entry): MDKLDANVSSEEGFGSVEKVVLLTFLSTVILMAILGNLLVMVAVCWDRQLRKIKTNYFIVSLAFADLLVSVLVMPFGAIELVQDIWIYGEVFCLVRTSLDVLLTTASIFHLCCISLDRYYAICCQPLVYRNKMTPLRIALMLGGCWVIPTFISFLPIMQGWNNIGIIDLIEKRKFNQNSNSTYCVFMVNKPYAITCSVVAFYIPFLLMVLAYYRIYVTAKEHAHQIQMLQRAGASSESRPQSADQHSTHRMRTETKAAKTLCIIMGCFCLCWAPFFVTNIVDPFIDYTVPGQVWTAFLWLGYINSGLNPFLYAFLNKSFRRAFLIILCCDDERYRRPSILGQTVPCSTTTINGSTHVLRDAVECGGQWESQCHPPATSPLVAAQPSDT
5-hydroxytryptamine receptor 4, sequence (O70528 whole entry): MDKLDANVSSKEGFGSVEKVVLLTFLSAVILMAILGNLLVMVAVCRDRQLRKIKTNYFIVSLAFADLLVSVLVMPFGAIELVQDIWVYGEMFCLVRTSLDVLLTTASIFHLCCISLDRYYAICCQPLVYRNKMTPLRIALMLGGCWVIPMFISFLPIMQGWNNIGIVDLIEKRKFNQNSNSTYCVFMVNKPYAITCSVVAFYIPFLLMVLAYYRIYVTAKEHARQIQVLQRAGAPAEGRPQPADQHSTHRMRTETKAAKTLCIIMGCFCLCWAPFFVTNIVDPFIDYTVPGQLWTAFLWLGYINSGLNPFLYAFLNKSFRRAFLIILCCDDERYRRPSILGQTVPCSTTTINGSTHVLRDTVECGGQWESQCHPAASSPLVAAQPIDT

A word on the Ki: it is a measure of affinity in units of concentration, obtained from inhibition or displacement. Turning to `COc1cc(N)c(Cl)cc1C(=O)OCCN1CCC(NC(=O)OC(C)(C)C)CC1`, the Ratio in assay [1] amounted to 0.21. The result in assay [2] was Active. Besides, the Ki in assay [3] is 30 nM.
Take `COc1cc(N)c(Cl)cc1C(=O)N[C@H]1CCN(CCCOc2ccc(F)cc2)C[C@H]1OC`: in assay [2], the outcome was Active.
Consider `CCCCNC(=O)NC1CCN(CCOC(=O)c2cc(Cl)c(N)cc2OC)CC1`, for which the Ratio in assay [1] worked out at 0.24. In addition, in assay [2], the outcome was Active. This compound came in with a Ki in assay [3] of 13 nM.
Turning to `COc1cc(N)c(Cl)cc1C(=O)OCCCN1CCCCC1`, the Ratio in assay [1] worked out at 0.09. Moreover, the outcome in assay [2] was Active.
With `COc1cc(N)c(Cl)cc1C(=O)OCCN1CCC(NC(=O)NCCOCCOCCOCCOCCOCCOCCOCCOCCN=[N+]=[N-])CC1`, the Ratio in assay [1] came to 0.18. For the same compound, the result in assay [2] was Active. For the same compound, the inhibition constant (Ki) in assay [3] was found to be 121 nM.
For the compound `COc1cc(N)c(Cl)cc1C(=O)OCCN1CCC(NC(=O)NCCOCCOCCOCCOCCOCCOCCOCCOCCn2cc(CNC(=O)NCCCN(CCCCN(CCCNC(=O)NCc3cn(CCOCCOCCOCCOCCOCCOCCOCCOCCNC(=O)NC4CCN(CCOC(=O)c5cc(Cl)c(N)cc5OC)CC4)nn3)CCCNC(=O)NCc3cn(CCOCCOCCOCCOCCOCCOCCOCCOCCNC(=O)NC4CCN(CCOC(=O)c5cc(Cl)c(N)cc5OC)CC4)nn3)CCCNC(=O)NCc3cn(CCOCCOCCOCCOCCOCCOCCOCCOCCNC(=O)NC4CCN(CCOC(=O)c5cc(Cl)c(N)cc5OC)CC4)nn3)nn2)CC1`, the Ratio in assay [1] was 0.14. Besides, the outcome in assay [2] was Active. In addition, the Ki in assay [3] is 4.5 nM.
Taken in the same sequence, the figures for `COc1cc(N)c(Cl)cc1C(=O)OCCN1CCC(NC(=O)NCCOCCOCCNC(=O)NCC(=O)OCc2ccccc2)CC1` were 0.15, “Active” and 4 nM.
For the compound `COc1cc(N)c(Cl)cc1C(=O)OCCN1CCC(NC(=O)NCCOCCOCCOCCOCCOCCOCCOCCOCCn2cc(CNC(=O)NCCCN(C)CCCNC(=O)NCc3cn(CCOCCOCCOCCOCCOCCOCCOCCOCCNC(=O)NC4CCN(CCOC(=O)c5cc(Cl)c(N)cc5OC)CC4)nn3)nn2)CC1`, the Ratio in assay [1] came out at 0.16. Moreover, in assay [2], the outcome was Active. The compound further returned a Ki in assay [3] of 9 nM.
Consider `COc1cc(N)c(Cl)cc1C(=O)OCCN1CCC(NC(=O)NCCOCCOCCNC(=O)NCC(=O)O)CC1`, for which, in assay [1], the Ratio is 0.21. Moreover, the result in assay [2] was Active. This compound also gave a Ki in assay [3] of 61 nM.
`COc1cc(N)c(Cl)cc1C(=O)OCCN1CCCCC1`: the outcome in assay [2] was Active.
On to `COc1cc(N)c(Cl)cc1C(=O)OCCN1CCC(NC(=O)NCCOCCOCCNC(=O)NC2CCN(CCOC(=O)c3cc(Cl)c(N)cc3OC)CC2)CC1`, for which the Ratio in assay [1] turned out to be 0.28. Besides, the outcome in assay [2] was Active. The compound also yielded an inhibition constant Ki in assay [3] of 4 nM.
